According to ChEMBL document CHEMBL3877264, “Quinolidene-rhodanine conjugates: Facile synthesis and biological evaluation” (Eur J Med Chem, 2017):
Converted amounts (≈) assume the structure as drawn.

Experiments:
Format in all cases: functional
[1] = Antifungal activity against Fusarium oxysporum NCIM 1332 by standard agar method
Outline: (§1)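 MICs determined by standard agar method; DMSO as solvent control.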

Aspergillus flavus = assay: Antifungal activity against Aspergillus flavus NCIM 539 by standard agar method; outline: as §1
[2] = Antifungal activity against Cryptococcus neoformans NCIM 576 by standard agar method; outline: as §1
Aspergillus niger = assay: Antifungal activity against Aspergillus niger NCIM 1196 by standard agar method; outline: as §1
Candida albicans = assay: Antifungal activity against Candida albicans NCIM 3471 by standard agar method; outline: as §1
Bacillus subtilis [3] = assay: Growth inhibition of Bacillus subtilis NCIM 2079 at 3 ug/ml measured after 12 hrs relative to control; conditions: NCIM 2079, 12 h, read-out: GI
Outline: (§2)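 Bacteria grown in LB at 37 °C and 180 rpm to OD 1. Compounds added to wells, then 0.1% inoculum of 1 OD culture (620 nm). Growth read as OD at 620 nm after 8 h for gram-negative and after 12 h for gram-positive strains.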

Staphylococcus aureus [4] = assay: Growth inhibition of Staphylococcus aureus NCIM 2010 at 10 ug/ml measured after 12 hrs relative to control; conditions: NCIM 2010, 12 h, read-out: GI; outline: as §2
[5] = test system: Mycobacterium tuberculosis; assay: Growth inhibition of Mycobacterium bovis BCG ATCC 35743 at dormant stage measured after 12 days by nitrate reductase dye based two fold dilution method; conditions: BCG str. ATCC 35743, 288 h
Outline: (§3)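 M. bovis BCG was grown in Dubos medium and assayed in Mycobacterium pheli minimal medium (pH 6.6), with compounds from DMSO stocks. Incubation lasted 8 days for active and 12 days for dormant cultures. Viability was read by nitrate reductase at 540 nm against cell-free blanks, with vehicle set as 100% growth. Primary screen was at 30, 10 and 3 µg/ml, in triplicate, mean ± SD. MIC was taken from dose-response curves.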

Pseudomonas fluorescens [6] = assay: Antibacterial activity against Pseudomonas fluorescens NCIM 2036 measured after 8 hrs; conditions: NCIM 2036, 8 h; outline: as §2
[7] = test system: Mycobacterium tuberculosis; assay: Growth inhibition of Mycobacterium bovis BCG ATCC 35743 at dormant stage at 30 ug/ml measured after 12 days by nitrate reductase dye based two fold dilution method relative to control; conditions: BCG str. ATCC 35743, 288 h, read-out: GI; outline: as §3
Bacillus subtilis [8] = assay: Antibacterial activity against Bacillus subtilis NCIM 2079 measured after 12 hrs; conditions: NCIM 2079, 12 h; outline: as §2
Pseudomonas fluorescens [9] = assay: Growth inhibition of Pseudomonas fluorescens NCIM 2036 at 3 ug/ml measured after 8 hrs relative to control; conditions: NCIM 2036, 8 h, read-out: GI; outline: as §2
Escherichia coli [10] = assay: Growth inhibition of Escherichia coli NCIM 2688 at 3 ug/ml measured after 8 hrs relative to control; conditions: NCIM 2688, 8 h, read-out: GI; outline: as §2
Escherichia coli [11] = assay: Growth inhibition of Escherichia coli NCIM 2688 at 30 ug/ml measured after 8 hrs relative to control; conditions: NCIM 2688, 8 h, read-out: GI; outline: as §2
Pseudomonas fluorescens [12] = assay: Growth inhibition of Pseudomonas fluorescens NCIM 2036 at 10 ug/ml measured after 8 hrs relative to control; conditions: NCIM 2036, 8 h, read-out: GI; outline: as §2
Staphylococcus aureus [13] = assay: Growth inhibition of Staphylococcus aureus NCIM 2010 at 3 ug/ml measured after 12 hrs relative to control; conditions: NCIM 2010, 12 h, read-out: GI; outline: as §2
[14] = test system: Mycobacterium tuberculosis; assay: Growth inhibition of Mycobacterium bovis BCG ATCC 35743 at active stage measured after 8 days by nitrate reductase dye based two fold dilution method; conditions: BCG str. ATCC 35743, 192 h; outline: as §3
Bacillus subtilis [15] = assay: Growth inhibition of Bacillus subtilis NCIM 2079 at 10 ug/ml measured after 12 hrs relative to control; conditions: NCIM 2079, 12 h, read-out: GI; outline: as §2
[16] = test system: Mycobacterium tuberculosis; assay: Growth inhibition of Mycobacterium bovis BCG ATCC 35743 at dormant stage at 10 ug/ml measured after 12 days by nitrate reductase dye based two fold dilution method relative to control; conditions: BCG str. ATCC 35743, 288 h, read-out: GI; outline: as §3
Escherichia coli [17] = assay: Antibacterial activity against Escherichia coli NCIM 2688 measured after 8 hrs; conditions: NCIM 2688, 8 h; outline: as §2
[18] = test system: Mycobacterium tuberculosis; assay: Growth inhibition of Mycobacterium bovis BCG ATCC 35743 at dormant stage at 3 ug/ml measured after 12 days by nitrate reductase dye based two fold dilution method relative to control; conditions: BCG str. ATCC 35743, 288 h, read-out: GI; outline: as §3
Bacillus subtilis [19] = assay: Growth inhibition of Bacillus subtilis NCIM 2079 at 30 ug/ml measured after 12 hrs relative to control; conditions: NCIM 2079, 12 h, read-out: GI; outline: as §2
Pseudomonas fluorescens [20] = assay: Growth inhibition of Pseudomonas fluorescens NCIM 2036 at 30 ug/ml measured after 8 hrs relative to control; conditions: NCIM 2036, 8 h, read-out: GI; outline: as §2
Staphylococcus aureus [21] = assay: Antibacterial activity against of Staphylococcus aureus NCIM 2010 measured after 12 hrs; conditions: NCIM 2010, 12 h; outline: as §2
[22] = test system: Mycobacterium tuberculosis; assay: Growth inhibition of Mycobacterium tuberculosis H37Ra ATCC 25177 at active stage measured after 8 days by XTT dye based two fold dilution method; conditions: H37Ra ATCC 25177, 192 h
Outline: (§4)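 MTB H37Ra was grown in Dubos medium, then exposed in Mycobacterium pheli minimal medium (pH 6.6) to compounds dissolved in DMSO. The assay ended on day 8 (active) or day 12 (dormant). Viable cells were measured by XTT reduction menadione assay at 470 nm, blank-corrected, relative to vehicle control. Triplicates were expressed as mean ± SD. MIC came from dose-response curves.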

Escherichia coli [23] = assay: Growth inhibition of Escherichia coli NCIM 2688 at 10 ug/ml measured after 8 hrs relative to control; conditions: NCIM 2688, 8 h, read-out: GI; outline: as §2
[24] = test system: Mycobacterium tuberculosis; assay: Growth inhibition of Mycobacterium tuberculosis H37Ra ATCC 25177 at dormant stage measured after 12 days by XTT dye based two fold dilution method; conditions: H37Ra ATCC 25177, 288 h; outline: as §4
Staphylococcus aureus [25] = assay: Growth inhibition of Staphylococcus aureus NCIM 2010 at 30 ug/ml measured after 12 hrs relative to control; conditions: NCIM 2010, 12 h, read-out: GI; outline: as §2

SMILES | MIC [1] | MIC (Aspergillus flavus) | MIC [2] | MIC (Aspergillus niger) | MIC (Candida albicans) | inhibition of growth at 3 µg/mL (Bacillus subtilis [3]) | inhibition of growth at 10 µg/mL (Staphylococcus aureus [4]) | IC50 [5] | IC90 [5] | MIC (Pseudomonas fluorescens [6]) | inhibition of growth at 30 µg/mL [7] | MIC (Bacillus subtilis [8]) | inhibition of growth at 3 µg/mL (Pseudomonas fluorescens [9]) | inhibition of growth at 3 µg/mL (Escherichia coli [10]) | inhibition of growth at 30 µg/mL (Escherichia coli [11]) | inhibition of growth at 10 µg/mL (Pseudomonas fluorescens [12]) | inhibition of growth at 3 µg/mL (Staphylococcus aureus [13]) | IC50 [14] | IC90 [14] | inhibition of growth at 10 µg/mL (Bacillus subtilis [15]) | also measured
Clc1ccc(COC(Cn2ccnc2)c2ccc(Cl)cc2Cl)c(Cl)c1 (centres undefined) [MICONAZOLE] | 25 mg/L (≈ 60.1 µM) | 12.5 mg/L (≈ 30 µM) | 25 mg/L (≈ 60.1 µM) | 25 mg/L (≈ 60.1 µM) | 25 mg/L (≈ 60.1 µM) |  |  |  |  |  |  |  |  |  |  |  |  |  |  |  | 
Cc1ccc2nc(Cl)c(/C=C3\SC(=S)N(CC(=O)O)C3=O)cc2c1 | 150 mg/L (≈ 396 µM) | 150 mg/L (≈ 396 µM) | 125 mg/L (≈ 330 µM) | 175 mg/L (≈ 462 µM) | 125 mg/L (≈ 330 µM) | -24.1% | -6.18% | > 30 mg/L | > 30 mg/L | > 30 mg/L | -0.24% | > 30 mg/L | -67.2% | -1.08% | -6.72% | -7.54% | 0.77% | > 30 mg/L | > 30 mg/L | -6.38% | inhibition of growth at 10 µg/mL [16]: 13.5%; MIC (Escherichia coli [17]): > 30 mg/L; inhibition of growth at 3 µg/mL [18]: 14.9%; inhibition of growth at 30 µg/mL (Bacillus subtilis [19]): 1.48%; inhibition of growth at 30 µg/mL (Pseudomonas fluorescens [20]): 13.2%; MIC (Staphylococcus aureus [21]): > 30 mg/L; IC50 [22]: > 30 mg/L; IC90 [22]: > 30 mg/L; inhibition of growth at 10 µg/mL (Escherichia coli [23]): 0.409%; IC50 [24]: > 30 mg/L; IC90 [24]: > 30 mg/L; inhibition of growth at 30 µg/mL (Staphylococcus aureus [25]): -5.17%
O=C(O)CCN1C(=O)/C(=C/c2cc3cc(Cl)ccc3nc2Cl)SC1=S |  | 100 mg/L (≈ 242 µM) | 150 mg/L (≈ 363 µM) | 200 mg/L (≈ 484 µM) | 200 mg/L (≈ 484 µM) | 1.91% | -36.7% | > 30 mg/L | > 30 mg/L | > 30 mg/L | 56.5% | > 30 mg/L | 3.17% | 20.6% | 37.3% | 6.58% | -7.27% | > 30 mg/L | > 30 mg/L | -1.12% | inhibition of growth at 10 µg/mL [16]: 25.7%; MIC (Escherichia coli [17]): > 30 mg/L; inhibition of growth at 3 µg/mL [18]: 13.7%; inhibition of growth at 30 µg/mL (Bacillus subtilis [19]): 0.333%; inhibition of growth at 30 µg/mL (Pseudomonas fluorescens [20]): -10%; MIC (Staphylococcus aureus [21]): > 30 mg/L; IC50 [22]: > 30 mg/L; IC90 [22]: > 30 mg/L; inhibition of growth at 10 µg/mL (Escherichia coli [23]): 27.1%; IC50 [24]: > 30 mg/L; IC90 [24]: > 30 mg/L; inhibition of growth at 30 µg/mL (Staphylococcus aureus [25]): -65.7%
O=C(O)CN1C(=O)/C(=C/c2cc3ccccc3nc2Cl)SC1=S | 125 mg/L (≈ 343 µM) |  | 100 mg/L (≈ 274 µM) | 100 mg/L (≈ 274 µM) | 125 mg/L (≈ 343 µM) | -12% | -8.62% | > 30 mg/L | > 30 mg/L | > 30 mg/L | 34.2% | > 30 mg/L | -16.1% | -10.4% | -12.1% | -75.5% | -17.2% | > 30 mg/L | > 30 mg/L | -24.5% | inhibition of growth at 10 µg/mL [16]: 32.9%; MIC (Escherichia coli [17]): > 30 mg/L; inhibition of growth at 3 µg/mL [18]: 23.5%; inhibition of growth at 30 µg/mL (Bacillus subtilis [19]): -22.6%; inhibition of growth at 30 µg/mL (Pseudomonas fluorescens [20]): 13.8%; MIC (Staphylococcus aureus [21]): > 30 mg/L; IC50 [22]: > 30 mg/L; IC90 [22]: > 30 mg/L; inhibition of growth at 10 µg/mL (Escherichia coli [23]): -8.37%; IC50 [24]: > 30 mg/L; IC90 [24]: > 30 mg/L; inhibition of growth at 30 µg/mL (Staphylococcus aureus [25]): -7.84%
